hIAP activ – increases human intestinal alkaline phosphatase activity. hit rate 0.16% among 330,000. purified human IAP, CDP-Star luminescence, 30 min; active compounds read high; 1 = vehicle-only enzyme, 0 = enzyme-free background. AID 2524. activation factor at 10 µM. P09923;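 active means activation factor of the enzyme at least 2-fold when tested at 20 µM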
Target sequence (P09923 whole entry, looked up): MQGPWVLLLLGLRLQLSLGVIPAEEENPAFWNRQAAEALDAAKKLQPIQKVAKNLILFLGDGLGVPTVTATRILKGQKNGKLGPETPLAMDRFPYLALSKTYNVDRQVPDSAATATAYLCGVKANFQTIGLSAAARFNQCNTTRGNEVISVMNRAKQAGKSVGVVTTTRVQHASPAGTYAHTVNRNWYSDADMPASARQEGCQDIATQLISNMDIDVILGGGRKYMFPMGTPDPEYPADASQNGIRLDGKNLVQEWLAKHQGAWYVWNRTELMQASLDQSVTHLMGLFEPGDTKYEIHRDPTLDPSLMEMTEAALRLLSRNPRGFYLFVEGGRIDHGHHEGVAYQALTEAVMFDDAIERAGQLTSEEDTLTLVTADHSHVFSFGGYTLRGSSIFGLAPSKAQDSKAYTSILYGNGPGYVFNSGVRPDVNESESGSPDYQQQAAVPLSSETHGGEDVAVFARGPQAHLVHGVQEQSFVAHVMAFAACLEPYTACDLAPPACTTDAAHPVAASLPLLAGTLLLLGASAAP
bIAP inhibitor – intestinal alkaline phosphatase (bovine) inhibition; inhibition, % at 20 µM; purified bovine IAP, CDP-star luminescence, 30 min; AID 1019; 190,000 tested, under 10 active;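 active means over 50% inhibition of intestinal alkaline phosphatase at 20 µM in the single-dose screen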
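System: Purified bovine intestinal alkaline phosphatase (IAP) enzyme | Input: IAP diluted 1/65,000,000 in the well | Also added: CDP-star chemiluminescent phosphatase substrate, 30 µM final | Dosing: 20 µM single dose | Times: Enzyme reaction for 30 min at room temperature | Detection: Luminescence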
bIAP act – intestinal alkaline phosphatase (bovine) activation; activation factor at 20 µM; hit rate 0.17% among 200,000; purified bovine IAP, CDP-star luminescence, 30 min; active compounds read high; fold of DMSO-control signal, blank-subtracted; AID 1016;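 active means activation factor of 2 or more at 20 µM, a signal rise over negative controls twice the positive control's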
mIAP activ – mouse IAP activation; hit rate 0.24% among 330,000; AID 2805; activation factor at 10 µM; muIAP, CDP-Star luminescence, 30 min; active compounds read high; 1 = vehicle-only enzyme signal, 0 = enzyme-free wells;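 active means activation factor of at least 2 at 20 µM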
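Assay system: mouse IAP enzyme; reagent: chemiluminescent substrate CDP-Star; dosing: test compounds delivered from DMSO solution; schedule: 30 min at room temperature; measured by: luminescence from enzymatic CDP-Star hydrolysis; controls: DMSO-only wells and no-enzyme negative control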
mIAP inh – mouse IAP inhibition; purified mouse IAP, CDP-Star luminescence, 30 min; inhibition, % at 10 µM; hit rate 0.2% among 330,000;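 active means inhibition of at least 40% at 10 µM in the primary screen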
hIAP block – blocks human intestinal alkaline phosphatase. P09923. purified IAP, CDP-Star luminescence, 30 min. AID 2544. hit rate 0.12% among 330,000. inhibition, % at 10 µM;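 active means inhibition reaching a set limit with compound at 10 µM in the primary screen, cut at about 35% in these data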
mIAP inh confirm – mouse IAP inhibition confirmation; AID 434971; shares compounds with mIAP inh; purified mouse IAP, CDP-Star luminescence, 30 min; hit rate 4.7% among 11,000; inhibition, % at 10 µM;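 active means inhibition of at least 40% at 10 µM in either of the two replicates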
Of the large screens only hits and unclear results are named; the others gave an inactive call (follow-up assays come after a bar, where shown). Hits are enriched below; roughly 0.77% of the tested compounds scored in any of these assays.

CSCC[C@H](NC(=O)c1cccc(S(=O)(=O)N2CCCCCC2)c1)c1nc2ccccc2[nH]1	none (no result: bIAP inhibitor, bIAP act)
COC(=O)c1ccc(NC(=O)Nc2cccc(F)c2)cc1	mIAP activ 2.6 | mIAP inh confirm inactive
Cc1cc(NC(=O)COC(=O)Cn2[nH]c(=O)c3ccccc3c2=O)c([N+](=O)[O-])cc1C	none (no result: bIAP inhibitor, bIAP act)
COc1cccc(NC(=O)CN(C)S(=O)(=O)c2ccc3[nH]c(=O)oc3c2)c1	mIAP inh 42 (no result: bIAP inhibitor, bIAP act) | mIAP inh confirm 46
C#CCOCCOCCOCCNc1nc(N2CCOCC2)nc(N2CCN(C(=O)[C@H]([C@@H](C)CC)n3cc(CCCN=C(N)N)nn3)CC2)n1	none
C#CCOCCOCCOCCNc1nc(N2CCN(C(=O)CCCCCCCCCCNC(=O)Cn3cc(C[C@@H](C)O)nn3)CC2)nc(N2CCN(C(=O)CCCCCCCCCCNC(=O)[C@H](CCCCN)n3cc(C[C@@H](C)CC)nn3)CC2)n1	mIAP activ 2.7 (no result: bIAP inhibitor, bIAP act) | mIAP inh confirm inactive
CN1CCN(C(=O)c2cccc(NS(=O)(=O)c3ccc(Br)cc3)c2)CC1	none (no result: bIAP inhibitor, bIAP act)
CCCCOc1ccc(NC2=NC3(CCCCC3)N=C(N)N2)cc1	bIAP act 4.6, mIAP activ 4.8 | mIAP inh confirm inactive
CCN(Cc1ccccc1)C(=O)Cc1c[nH]c2ccccc12	none (no result: bIAP inhibitor, bIAP act)
O=C(NCCN1CCOCC1)N1CCOCC1	none
Cc1ccc(C(=O)Nc2nnc(CC(=O)N/N=C/c3ccc(O)c(O)c3)s2)cc1	mIAP inh 58 (no result: bIAP inhibitor, bIAP act) | mIAP inh confirm 79
CC1=NN(c2ccccc2)C(=O)/C1=C/N(C)C	none (no result: bIAP inhibitor, bIAP act)
O=C(CCS(=O)(=O)c1cccc2nonc12)Nc1ccc(Br)cc1	none (no result: bIAP inhibitor, bIAP act)
CCOc1ccc(OCCOC(=O)CN(C)S(=O)(=O)c2ccc(NC(C)=O)cc2)cc1	none (no result: bIAP inhibitor, bIAP act)
COc1cccc(NC(=O)NC2CCCCCCC2)c1	mIAP activ 2.1 (no result: bIAP inhibitor, bIAP act) | mIAP inh confirm inactive
O=c1ccc2cc3c([nH]c4ccc(Br)cc43)oc-2c1O	mIAP inh 48 | mIAP inh confirm 44
O=C(COC(=O)CNC(=O)c1ccccc1)NC(=O)NC1CCCCC1	none (no result: bIAP inhibitor, bIAP act)
C#CCOCCOCCOCCNc1nc(N2CCN(C(=O)CCCCCCCCCCNC(=O)[C@H](CCCCN)n3cc(CCCC(=O)O)nn3)CC2)nc(N2CCN(C(=O)CCCCCCCCCCNC(=O)[C@H](CCCN=C(N)N)n3cc(C[C@@H](C)CC)nn3)CC2)n1	mIAP activ 2.2 (no result: bIAP inhibitor, bIAP act) | mIAP inh confirm inactive
C#CCOCCOCCOCCNc1nc(N2CCN(C(=O)CCCCCCCCCCNC(=O)[C@H]([C@@H](C)CC)n3cc(CCCCN=C(N)N)nn3)CC2)nc(N2CCN(C(=O)CCCCCCCCCCNC(=O)[C@@H]([C@H](C)O)n3cc(C)nn3)CC2)n1	mIAP activ 4.7 (no result: bIAP inhibitor, bIAP act) | mIAP inh confirm inactive
CCN(CC)CCNC(=O)c1ccc(NC(=O)Nc2cccc3ccccc23)cc1	mIAP activ 3.1 (no result: bIAP inhibitor, bIAP act) | mIAP inh confirm inactive
O=C(CC(=O)c1ccccc1)Nc1ccccc1	none (no result: bIAP inhibitor, bIAP act)
Cc1cc(-c2csc(NC(=O)c3ccc(=O)[nH]c3)n2)c(C)n1Cc1ccco1	mIAP inh 48 (no result: bIAP inhibitor, bIAP act) | mIAP inh confirm 65
Cc1c(CCCC(=O)O)sc(N)c1C(=O)c1cccc(C(F)(F)F)c1	none (no result: bIAP inhibitor, bIAP act)
Cc1ccc(N(CC(=O)NCc2ccc(Cl)cc2)S(C)(=O)=O)cc1	none (no result: bIAP inhibitor, bIAP act)
C#CCOCCOCCOCCNc1nc(N2CCN(C(=O)CCCCCCCCCCNC(=O)[C@@H](CCSC)n3cc(CCO)nn3)CC2)nc(N2CCN(C(=O)CCCCCCCCCCNC(=O)[C@@H]([C@H](C)O)n3cc(C)nn3)CC2)n1	none (no result: bIAP inhibitor, bIAP act)
O=C(COc1coc(CN2CCN(c3ccccc3F)CC2)cc1=O)NCC1CCCO1 (centres undefined)	none (no result: bIAP inhibitor, bIAP act)
NC1=NC(=O)/C(=C\c2ccco2)S1	mIAP inh 75 (no result: bIAP inhibitor, bIAP act) | mIAP inh confirm 82
COc1cc2ccccc2cc1C(=O)OCC(=O)c1c(N)n(C)c(=O)n(C)c1=O	none (no result: bIAP inhibitor, bIAP act)
Cc1ccccc1C(=O)Nc1cc(S(=O)(=O)N2CCOCC2)ccc1N1CCN(C)CC1	none (no result: bIAP inhibitor, bIAP act)

Screening data from PubChem BioAssay.
